The values below come from publication PMC3677025 (Pharmacological research : the official journal of the …, 2012).

Where only a bound is given, the exact number is not on record here.

In assay [1] the target is T1, EphA4 (Mus musculus, UniProt Q03137). Put plainly: EphA4 AP binding to immobilized KYL peptide. The note with it: for inhibition at 10 µM: read-out: (% Inhib.) EphA4 KYL; for (% Inhib.) EphA4 KYL: screen, compounds at 10 μM. In a few lines:
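Biotinylated KYL peptide (biotin on the lysine of a C-terminal GSGSK linker) was captured on streptavidin-coated wells, with coating in borate buffer pH 8.7. Test compound (10 μM in 1% DMSO for screening; varied concentrations for confirmation) was added with ~0.35 nM mouse EphA4 ectodomain–AP from NIH3T3 supernatant in TBST. Bound AP was read at 405 nm with 1 mg/ml p-nitrophenylphosphate in SEAP buffer pH 9.8, minus AP-only background. Percent inhibition was taken relative to no-compound wells.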

Assay [2] deals with T1, EphA4. As to the kind of experiment: ELISA, ephrin-A5 AP binding to immobilized EphA4 Fc. The gist of the method:
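Mouse EphA4 Fc was captured at 1 μg/ml on protein A wells. Ephrin-A5 AP (~0.01 nM for IC50) from HEK293 supernatant was added with test compound for 2 h in TBST and read with p-nitrophenylphosphate, minus Fc-only background. For reversibility, compound was incubated 2 h, washed 30 min, then ephrin-A5 AP added for 1 h. For mode of inhibition, ephrin-A5 AP was titrated per compound concentration and fitted one-site; Ki came from KD/Bmax versus inhibitor regression.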
(In general: An ELISA detects its analyte on a solid surface through an enzyme-linked reagent.)

Assay [3] deals with EphA2 (Mus musculus, UniProt Q03145). Put plainly: ELISA, ephrin-A5 AP binding to immobilized EphA2 Fc. To be noted: read-out: IC50 ± SE EphA2 ephrin-A5.
The target of assay [4] is T2, EphB4 (Mus musculus, UniProt P54761).
T2 sequence (P54761 16-539): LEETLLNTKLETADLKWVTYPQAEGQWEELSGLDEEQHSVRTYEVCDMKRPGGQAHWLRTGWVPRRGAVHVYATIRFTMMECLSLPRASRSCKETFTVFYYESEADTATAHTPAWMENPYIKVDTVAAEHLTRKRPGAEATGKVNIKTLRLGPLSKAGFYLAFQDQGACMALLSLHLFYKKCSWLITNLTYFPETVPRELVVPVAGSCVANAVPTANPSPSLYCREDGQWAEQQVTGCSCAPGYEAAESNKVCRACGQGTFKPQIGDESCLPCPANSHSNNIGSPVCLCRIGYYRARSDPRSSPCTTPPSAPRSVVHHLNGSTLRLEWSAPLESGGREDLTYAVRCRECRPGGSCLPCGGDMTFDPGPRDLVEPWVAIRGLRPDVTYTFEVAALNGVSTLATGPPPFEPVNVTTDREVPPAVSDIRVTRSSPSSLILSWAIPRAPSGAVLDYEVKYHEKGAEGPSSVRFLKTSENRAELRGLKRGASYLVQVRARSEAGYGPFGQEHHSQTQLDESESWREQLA
As to the kind of experiment: ELISA, ephrin-B2 AP binding to immobilized EphB4 Fc. To be noted: for IC50: read-out: IC50 ± SE EphB4 ephrin-B2.

The next assay deals with HUVECs. As to the kind of experiment: Capillary-like tube formation assay, HUVECs on Matrigel. It counts as cell-based, human. The note with it: at 10 μM, 18 hours. In a few lines:
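HUVECs (2.3 × 10⁴) were seeded on Matrigel-precoated wells in complete HUVEC medium containing test compound or DMSO control and grown for 18 h. Polygons were counted from phase-contrast images, 2–4 pictures from each of 3–6 wells. Counts were compared with DMSO-only wells by one-way ANOVA with Dunnett's post-hoc test.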

In assay [5] the target is T3, EphB4 (Homo sapiens, UniProt P54760).
T3 sequence (P54760 16-987): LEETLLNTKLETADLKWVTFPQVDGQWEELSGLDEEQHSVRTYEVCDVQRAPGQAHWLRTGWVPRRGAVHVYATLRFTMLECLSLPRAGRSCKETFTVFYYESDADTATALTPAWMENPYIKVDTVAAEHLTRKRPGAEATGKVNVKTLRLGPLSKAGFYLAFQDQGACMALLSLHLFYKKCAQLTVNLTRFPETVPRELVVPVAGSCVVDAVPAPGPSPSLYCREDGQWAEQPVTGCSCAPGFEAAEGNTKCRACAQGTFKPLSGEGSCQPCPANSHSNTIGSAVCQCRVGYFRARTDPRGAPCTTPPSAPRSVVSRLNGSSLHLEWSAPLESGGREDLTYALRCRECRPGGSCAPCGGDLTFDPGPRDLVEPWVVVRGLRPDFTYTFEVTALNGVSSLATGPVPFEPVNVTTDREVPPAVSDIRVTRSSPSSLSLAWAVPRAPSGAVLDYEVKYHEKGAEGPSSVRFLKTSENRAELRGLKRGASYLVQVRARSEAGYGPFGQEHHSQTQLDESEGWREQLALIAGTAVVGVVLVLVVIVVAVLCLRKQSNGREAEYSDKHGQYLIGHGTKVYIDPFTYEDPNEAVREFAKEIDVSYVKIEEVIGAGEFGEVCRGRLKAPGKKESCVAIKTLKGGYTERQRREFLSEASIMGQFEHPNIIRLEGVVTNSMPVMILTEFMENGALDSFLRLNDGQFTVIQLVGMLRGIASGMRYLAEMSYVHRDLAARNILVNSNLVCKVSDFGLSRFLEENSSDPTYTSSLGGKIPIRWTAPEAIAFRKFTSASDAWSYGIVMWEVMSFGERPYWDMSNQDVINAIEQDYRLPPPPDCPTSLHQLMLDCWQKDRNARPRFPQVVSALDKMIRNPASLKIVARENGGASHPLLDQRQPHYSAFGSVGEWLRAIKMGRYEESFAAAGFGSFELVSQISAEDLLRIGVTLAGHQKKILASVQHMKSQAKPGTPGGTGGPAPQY
As to the kind of experiment: Ephrin-B2 Fc-induced EphB4 phosphorylation in HUVECs. It counts as cell-based. The note with it: at 50 μM. In a few lines:
(§1)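 HUVECs were serum-starved 1–2 h and preincubated 15 min with 50 μM test compound (DMSO ≤0.4% final). They were then stimulated 20 min with 0.25 μg/mL ephrin-A1 Fc plus 1.5 μg/mL ephrin-B2 Fc (preclustered with 3-fold anti-Fc), or Fc, with compound present. Lysates were made in modified RIPA with NaF and pervanadate. EphA2 (1 μg antibody) and EphB4 (20 μg antibody) immunoprecipitates were immunoblotted for phosphotyrosine; lysates were probed for receptors and β-actin.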

A further assay has as its system EphB6. Put plainly: ELISA, ephrin-B2 AP binding to immobilized EphB6 Fc. To be noted: at 100 μM. The gist of the method:
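Eph receptor Fc fusions were immobilized at 1 μg/ml in TBST on protein A-coated wells. Diluted ephrin AP fusion supernatant from transiently transfected HEK293 cells was added for 2 h with or without test compound; for IC50 it was at approximately 0.01 nM. Bound AP was read with p-nitrophenylphosphate, minus Fc-only background. IC50 came from a variable-slope log(inhibitor)–response fit, bottom constrained to 0.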

Another assay deals with Eph receptors. Put plainly: ELISA, ephrin binding to panel of EphA and EphB receptors. To be noted: at 100 μM.
In assay [6] the target is EphA2 (Homo sapiens, UniProt P29317). Put plainly: Ephrin-A1 Fc-induced EphA2 phosphorylation in HUVECs. To be noted: at 50 μM. Format: cell-based. The gist of the method: as §1
[7] abbreviates: read-out: IC50 ± SE EphA4 ephrin-A5.

T1 sequence (Q03137 20-547 limits assumed): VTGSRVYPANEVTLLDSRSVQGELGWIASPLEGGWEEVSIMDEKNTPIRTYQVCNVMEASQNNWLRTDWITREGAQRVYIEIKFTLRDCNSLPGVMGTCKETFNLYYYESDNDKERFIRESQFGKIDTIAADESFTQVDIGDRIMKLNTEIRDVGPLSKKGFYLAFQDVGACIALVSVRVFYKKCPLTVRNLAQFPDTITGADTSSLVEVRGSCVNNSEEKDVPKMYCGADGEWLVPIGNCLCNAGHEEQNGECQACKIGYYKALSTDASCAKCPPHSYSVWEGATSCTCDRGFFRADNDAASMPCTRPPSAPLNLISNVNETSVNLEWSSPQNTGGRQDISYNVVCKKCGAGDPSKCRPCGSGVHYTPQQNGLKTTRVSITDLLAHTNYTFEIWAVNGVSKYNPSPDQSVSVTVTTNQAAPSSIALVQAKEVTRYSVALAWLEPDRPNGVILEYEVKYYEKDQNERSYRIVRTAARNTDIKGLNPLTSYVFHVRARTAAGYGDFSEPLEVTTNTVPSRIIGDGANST
Sequence of EphA2 (Mus musculus, UniProt Q03145) (Q03145 26-538): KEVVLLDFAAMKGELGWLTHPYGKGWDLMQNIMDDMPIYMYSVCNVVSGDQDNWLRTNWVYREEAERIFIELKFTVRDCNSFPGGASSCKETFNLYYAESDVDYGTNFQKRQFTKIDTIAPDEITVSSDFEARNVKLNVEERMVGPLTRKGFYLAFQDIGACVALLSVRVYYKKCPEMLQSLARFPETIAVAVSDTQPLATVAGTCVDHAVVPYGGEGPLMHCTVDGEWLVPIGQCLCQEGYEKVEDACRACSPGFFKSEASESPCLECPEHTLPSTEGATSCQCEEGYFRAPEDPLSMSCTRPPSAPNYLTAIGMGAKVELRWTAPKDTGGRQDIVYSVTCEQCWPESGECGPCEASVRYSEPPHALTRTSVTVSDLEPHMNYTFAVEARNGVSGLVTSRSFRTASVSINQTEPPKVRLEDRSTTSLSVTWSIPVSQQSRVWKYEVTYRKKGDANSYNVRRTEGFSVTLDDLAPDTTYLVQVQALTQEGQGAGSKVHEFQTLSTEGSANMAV
Sequence of EphA2 (Homo sapiens, UniProt P29317) (P29317 24-976): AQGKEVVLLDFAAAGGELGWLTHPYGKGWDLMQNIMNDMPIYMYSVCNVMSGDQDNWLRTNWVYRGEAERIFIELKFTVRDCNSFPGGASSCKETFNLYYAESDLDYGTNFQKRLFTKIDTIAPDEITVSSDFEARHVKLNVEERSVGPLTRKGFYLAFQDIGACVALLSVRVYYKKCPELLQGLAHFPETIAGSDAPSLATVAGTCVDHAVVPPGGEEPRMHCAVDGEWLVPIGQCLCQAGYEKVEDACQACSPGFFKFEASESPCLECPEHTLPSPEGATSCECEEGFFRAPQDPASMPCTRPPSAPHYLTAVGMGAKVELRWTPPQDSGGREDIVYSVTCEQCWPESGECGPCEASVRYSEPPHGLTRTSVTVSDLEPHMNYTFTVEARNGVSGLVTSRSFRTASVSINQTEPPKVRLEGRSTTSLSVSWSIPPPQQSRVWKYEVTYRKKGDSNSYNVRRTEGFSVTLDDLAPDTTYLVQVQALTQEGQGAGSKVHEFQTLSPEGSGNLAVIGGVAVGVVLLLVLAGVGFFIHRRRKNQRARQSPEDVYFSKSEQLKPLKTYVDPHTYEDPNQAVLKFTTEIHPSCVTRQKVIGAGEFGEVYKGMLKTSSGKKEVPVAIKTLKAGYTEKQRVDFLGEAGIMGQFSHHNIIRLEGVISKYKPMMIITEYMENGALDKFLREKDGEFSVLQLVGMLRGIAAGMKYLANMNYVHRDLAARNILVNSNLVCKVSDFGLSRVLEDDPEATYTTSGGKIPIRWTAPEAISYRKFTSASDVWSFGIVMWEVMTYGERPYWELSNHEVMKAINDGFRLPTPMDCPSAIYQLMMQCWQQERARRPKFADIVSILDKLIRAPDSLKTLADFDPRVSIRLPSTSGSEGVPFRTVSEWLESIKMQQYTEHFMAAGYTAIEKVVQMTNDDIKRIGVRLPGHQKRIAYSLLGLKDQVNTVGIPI

In the case of `O=C(O[C@@H]1Cc2c(O)cc(O)cc2O[C@@H]1c1cc(O)c(O)c(O)c1-c1c([C@H]2Oc3cc(O)cc(O)c3C[C@H]2O)cc(O)c(O)c1O)c1cc(O)c(O)c(O)c1` [2′,2′-bisepigallocatechin monogallate], at EphA4 [1], the inhibition at 10 µM worked out at 80%.

For the compound `O=C(O[C@@H]1Cc2c(O)cc(O)cc2O[C@@H]1c1cc(O)c(O)c(O)c1-c1c([C@H]2Oc3cc(O)cc(O)c3C[C@H]2OC(=O)c2cc(O)c(O)c(O)c2)cc(O)c(O)c1O)c1cc(O)c(O)c(O)c1` [2′,2‴-bisepigallocatechin digallate], on EphA4 [1], the “(% Inhib.) EphA4 KYL” value came out at 76%.

As usually defined, the IC50 is the midpoint of a concentration-inhibition curve. For `O=C(O[C@@H]1Cc2c(O)cc(O)cc2O[C@@H]1c1ccc(O)c(O)c1)c1cc(O)c(O)c(O)c1` [epicatechin-3-monogallate, epicatechin-3-gallate], the IC50 on EphA4 [1] (read-out: IC50 ± SE EphA4 KYL) is 50 ± 6 µM; at EphA4 [2] (setting [7]), more than 200 µM; on EphA2 [3] it was more than 200 µM; at EphB4 [4] it was more than 200 µM. Further, the “(% Inhib.) EphA4 KYL” value on EphA4 [1] is given as less than 40%.

In the case of `Oc1cc(O)c2c(c1)O[C@H](c1ccc(O)c(O)c1)[C@H](O)C2` [epicatechin], the IC50 on EphA4 [1] was 190 ± 1.5 µM; at EphA4 [2], more than 200 µM. Moreover, the inhibition at 10 µM at EphA4 [1] is less than 40%.

Turning to `Oc1cc(O)c2c(c1)O[C@H](c1cc(O)c(O)c(O)c1)[C@H](O)C2` [epigallotechin, epigallocatechin], the results for the IC50 on EphA4 [1] and on EphA4 [2] were 44 ± 13 µM and more than 200 µM, respectively. For the same compound, the inhibition at 10 µM at EphA4 [1] was less than 40%.

In the case of `O=C(O)c1cc(O)c(=O)c2c(O)c(O)cc([C@H]3Oc4cc(O)cc(O)c4C[C@H]3O)c2c1` [epitheaflavic acid], the “(% Inhib.) EphA4 KYL” value at EphA4 [1] is on record as “less than 40%”.

As for `O=C(O)c1cc(O)c(=O)c2c(O)c(O)cc([C@H]3Oc4cc(O)cc(O)c4C[C@@H]3O)c2c1` [theaflavic acid], the “(% Inhib.) EphA4 KYL” value on EphA4 [1] is listed as “less than 40%”.

Regarding `O=c1c(O)cc([C@H]2Oc3cc(O)cc(O)c3C[C@H]2O)cc2c([C@H]3Oc4cc(O)cc(O)c4C[C@H]3O)cc(O)c(O)c12` [theaflavin], the inhibition at 10 µM on EphA4 [1] was less than 40%.

On to epigallocatechin-3-gallate [EGCG], for which the IC50 at EphA4 [1] (read-out: IC50 ± SE EphA4 KYL) was 15 ± 1.8 µM; at EphA4 [2] (setting [7]), more than 200 µM; at EphA2 [3], more than 200 µM; on EphB4 [4], more than 200 µM. Also, the “(% Inhib.) EphA4 KYL” value on EphA4 [1] is given as less than 40%. Moreover, the capillary-like tube formation result in the assay with HUVECs was “significantly inhibits”. Besides, the “inhibition of ephrin-A5 binding to EphA4” value on EphA4 [2] (at 200 μM) was ~ 25%. For the same compound, the “EphB4 phosphorylation in HUVECs” value at EphB4 [5] is “does not strongly inhibit”. The “inhibition of ephrin binding to EphB6” value with EphB6 is on record as “not detectably inhibited”. The “inhibition of ephrin binding to many Eph receptors” value in the assay on Eph receptors was 10–30%. Further, the “EphA2 phosphorylation in HUVECs” value at EphA2 [6] was “does not strongly inhibit”. In addition, the “inhibition of ephrin binding to EphB4” value at EphB4 [4] (at 100 μM) is recorded as “not detectably inhibited”.

As to “theaflavin-3,3′-digallate [theaflavin-3,3′-digallate]”, the “(% Inhib.) EphA4 KYL” value on EphA4 [1] was found to be 65%.
